Screening data from PubChem BioAssay.
A selection: hits, their analogues and other compounds. The true share with any hit is near 1.5%.
Keap1-Nrf2 PPI: disrupts human Keap1 binding to Nrf2 peptide; Q14145; Keap1 Kelch-Nrf2 peptide fluorescence polarization, 1536-well; inhibition, % at 9.4 µM; 340,000 compounds, 0.15% hits; AID 504523; in the data active = inhibition above about 12%;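 also: human Keap1 Kelch domain with fluorescein labeled Nrf2 9mer peptide probe; higher means more block of Keap1 binding to Nrf2 peptide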
Target sequence (Q14145 whole entry, looked up, the tested form may be a part): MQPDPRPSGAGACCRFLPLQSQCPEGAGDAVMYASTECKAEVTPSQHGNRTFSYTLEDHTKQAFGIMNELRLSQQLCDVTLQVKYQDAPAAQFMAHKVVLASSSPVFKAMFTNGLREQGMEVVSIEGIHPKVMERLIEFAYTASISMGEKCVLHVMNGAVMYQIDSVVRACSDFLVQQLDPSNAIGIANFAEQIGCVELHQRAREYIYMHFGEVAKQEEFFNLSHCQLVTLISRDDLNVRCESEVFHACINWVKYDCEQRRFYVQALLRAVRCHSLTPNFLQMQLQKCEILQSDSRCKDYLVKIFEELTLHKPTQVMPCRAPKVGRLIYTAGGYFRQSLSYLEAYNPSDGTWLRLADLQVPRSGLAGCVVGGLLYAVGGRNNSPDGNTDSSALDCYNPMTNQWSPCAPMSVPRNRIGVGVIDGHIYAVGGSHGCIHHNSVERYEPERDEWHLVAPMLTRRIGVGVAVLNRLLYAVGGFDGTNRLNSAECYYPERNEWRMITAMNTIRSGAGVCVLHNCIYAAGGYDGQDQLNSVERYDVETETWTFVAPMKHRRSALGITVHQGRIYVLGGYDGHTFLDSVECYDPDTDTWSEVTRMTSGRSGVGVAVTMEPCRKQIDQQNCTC
LANA DNA inh: KSHV C-LANA DNA binding inhibition; MBP-C-LANA/FAM-LBS DNA binding, fluorescence polarization; AID 504423; 340,000 compounds, 0.078% hits; inhibition, % at 9 µM;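 active = highest replicate inhibition at or above 60% at 9 µM, even if other replicates fall short; inactive = all replicates below 60% inhibition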
LANA-H2A inh: blocks KSHV LANA binding to histone H2A/H2B | Q9QR71 | cell-free LANA-H2A/H2B peptide, fluorescence polarization | inhibition, % (no concentration beside the values) | 320,000 compounds, 0.6% hits; in the data active = inhibition mostly above about 10%, no sharp cut-off; inactive = mostly below about 6.7%
CaV13 FRET inh: Primary screen for inhibitors of IQ motif and Ca2+-dependent inactivation inhibitor domain binding in CACNA1D, Förster resonance energy transfer in living cells, …; HEK cells, CFP/YFP FRET ICDI-IQ, plate reader, 10 min; percent FRET-ratio fall versus neutral wells; inhibition, % at 12.3 µM; 340,000 compounds, 0.098% hits; AID 743397;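 active = mean replicate inhibition of at least 30% and at least 1% of replicates passing that level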
CAL PDZ FP-1: inhibitors of human CAL PDZ peptide binding | Q9HD26 | purified CAL PDZ, TMR-peptide fluorescence polarization, 1 h | inhibition, % at 20 µM | 330,000 compounds, 0.02% hits;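 active = highest replicate inhibition of at least 40%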
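Material – purified CerCALP PDZ construct · Detection – FP readout, S and P plane fluorescence · Measure – percent inhibition from loss of millipolarization · Controls – unlabelled peptide for full inhibition, DMSO wells as neutral · Probe or stimulus – TMR-labelled reporter peptide T*-PRC34 bound in PDZ groove · Times – 1 h at RT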
CAL PDZ FP-2: blocks peptide binding to the human CAL PDZ domain; Q9HD26; purified CAL PDZ, TMR-peptide fluorescence polarization, 1 h; inhibition, % at 24.9 µM; 300,000 compounds, 0.92% hits;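 active = mean inhibition of at least 30% with at least half of replicates also reaching 30%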
Large screens that a line does not name were inactive.

COc1ccc(N=CC2=C(Nc3ccc(OC)cc3)c3c(C)nn(-c4ccccn4)c3CC2)cc1	LANA-H2A inh 60 (no result: Keap1-Nrf2 PPI, LANA DNA inh, CaV13 FRET inh, CAL PDZ FP-1, CAL PDZ FP-2)
O=C(CSc1ncccc1C(=O)O)NC1CCCCCCC1	CAL PDZ FP-2 60
O=C(CN1CCC(n2nnc3cc(C(F)(F)F)ccc32)CC1)Nc1ccc2c(c1)OCCO2	CAL PDZ FP-2 48.8
CCN(Cc1ccccc1)S(=O)(=O)c1ccc(C(=O)N(CCCN(C)C)c2nc3c(C)c(C)ccc3s2)cc1	none
O=S(=O)(c1cccs1)N1CCCc2nc(-c3ccc(F)cc3)ccc21	none (no result: Keap1-Nrf2 PPI, LANA DNA inh, LANA-H2A inh, CAL PDZ FP-1, CAL PDZ FP-2)
Nc1nc2cc3c(cc2cc1C(=O)NCc1cccnc1)OCO3	none (no result: Keap1-Nrf2 PPI, LANA DNA inh, LANA-H2A inh, CAL PDZ FP-1, CAL PDZ FP-2)
N#C/C(=C(/O)c1ccc2c(c1)OCO2)c1nc2cc(C(F)(F)F)ccc2s1	CAL PDZ FP-2 42.6
C=CCN=C1NC(c2ccccc2C(F)(F)F)C(C(=O)OC)=C(C)N1Cc1ccc(C(F)(F)F)cc1 (centres undefined)	none (no result: Keap1-Nrf2 PPI, LANA DNA inh, LANA-H2A inh, CAL PDZ FP-1, CAL PDZ FP-2)
CCCCC(NS(=O)(=O)c1ccc(OC)cc1)C(=O)O (centres undefined)	CAL PDZ FP-2 49
COC1OC2COC(c3ccccc3)OC2C2OC(c3ccccc3)OC12 (centres undefined)	none (no result: Keap1-Nrf2 PPI, LANA DNA inh, LANA-H2A inh, CAL PDZ FP-1, CAL PDZ FP-2)
CC1(c2ccc3c(c2)OCO3)NC(=O)N(CC(=O)Nc2ccccc2[N+](=O)[O-])C1=O (centres undefined)	CAL PDZ FP-2 46 (no result: LANA-H2A inh)
CN(CC(=O)Nc1ccc(Cl)cc1)C1=NS(=O)(=O)c2ccccc21	LANA-H2A inh 27 (no result: CAL PDZ FP-2)
CCCCN(CCCC)C(=O)/C=C/c1cccc([N+](=O)[O-])c1	none
Cc1noc(C)c1CSc1nnc2n(-c3ccccc3)c(=O)c3ccccc3n12	LANA-H2A inh 21
COC(=O)C1=C(C)N(Cc2cccc(C(F)(F)F)c2)C(=NCc2ccc(C(F)(F)F)cc2)NC1c1ccccc1 (centres undefined)	none (no result: Keap1-Nrf2 PPI, LANA DNA inh, LANA-H2A inh, CAL PDZ FP-1, CAL PDZ FP-2)
O=C(N[C@H](Cc1ccccc1)C(=O)N1CCN(C(=O)N2CCOCC2)CC1)[C@H]1O[C@@H](n2ccc(=O)[nH]c2=O)[C@H](O)[C@@H]1O	none (no result: Keap1-Nrf2 PPI, LANA DNA inh, LANA-H2A inh, CAL PDZ FP-1, CAL PDZ FP-2)
O=S(=O)(NCCc1ccc(Cl)cc1)c1cccc2cccnc12	none (no result: CAL PDZ FP-1)
Cc1ccccc1NC(=O)Cn1c([N+](=O)[O-])cnc1C	none (no result: CAL PDZ FP-2)
O=C(COC(=O)CCc1nc2ccccc2c(=O)[nH]1)Nc1ccccc1	LANA-H2A inh 24.4
CCOc1ccc(C(=O)NC(C(=O)NCCc2ccc(S(N)(=O)=O)cc2)C(C)C)cc1 (centres undefined)	LANA-H2A inh 14.5
O=C(O)c1nc(-c2ccccc2)c(C(=O)NC2CC2)[nH]1	none (no result: Keap1-Nrf2 PPI, LANA DNA inh, LANA-H2A inh, CAL PDZ FP-1, CAL PDZ FP-2)
CSc1ncccc1C(=O)N1CCCC(CCC(=O)NCc2ccc(F)c(F)c2)C1 (centres undefined)	LANA-H2A inh 14
COc1ccc(CC(=O)Nc2ccc(F)c(F)c2F)cc1S(=O)(=O)N1CCOCC1	LANA-H2A inh 140.0 (no result: CAL PDZ FP-2)
Cc1cccc(OCCCC(=O)Nc2ccc(Cl)c(S(=O)(=O)N3CCOCC3)c2)c1	none (no result: CAL PDZ FP-2)
Cc1ccccc1NC(=O)c1nc(S(C)(=O)=O)ncc1Cl	CAL PDZ FP-2 85.8
COc1ccccc1C1C(C(=O)c2sc(C)nc2C)=C(O)C(=O)N1CCN1CCOCC1 (centres undefined)	LANA-H2A inh 17
Cc1cc(S(=O)(=O)NC2CCN(Cc3ccccc3)CC2)c(C)cc1Cl	LANA DNA inh 82 (no result: CAL PDZ FP-2)
COC(=O)c1ccc(Cn2nc(C)cc2C)cc1	CAL PDZ FP-2 112.1 (no result: CAL PDZ FP-1)
C[C@@H]1C=CCCO[C@]12C(=O)N(Cc1ccc(Br)cc1)c1ccccc12	none (no result: Keap1-Nrf2 PPI, LANA DNA inh, LANA-H2A inh, CAL PDZ FP-1, CAL PDZ FP-2)
CN(C)S(=O)(=O)c1ccc(NC(=O)CN2CCCCCC2)cc1	CAL PDZ FP-2 133
COC(=O)c1cccc(NC(=O)Nc2ccc(Cl)cc2)c1	none (no result: CAL PDZ FP-2)
CCCCC[C@@H]1C=C(C(=O)O)[C@H](c2ccc(Cl)c(Cl)c2)N1S(=O)(=O)c1ccc(C)cc1	LANA-H2A inh 120
CCOC(=O)C1CCCN(C(=O)c2cc(-c3ccc(C)cc3)on2)C1 (centres undefined)	none
C/C=C(\C)CN1CCC(n2nccc2NC(=O)c2ccc3c(c2)OCO3)CC1	LANA-H2A inh 74.7
Cc1ccc2nc3c(cc(C#N)c(=O)n3-c3nccs3)c(=O)n2c1	none (no result: CAL PDZ FP-1)
Cc1sc(NC(=O)c2ccco2)c(C(c2cccnc2)N2CCCC2)c1C (centres undefined)	none (no result: CAL PDZ FP-1)
O=C1C(=Cc2ccco2)CCCC1=Cc1ccco1	none (no result: LANA-H2A inh)
COc1cc2cc(C)c(SCC(=O)N3CCN(C(=O)c4ccco4)CC3)nc2cc1OC	none
CC(=O)OCCn1c2nc(=O)[nH]c(=O)c-2nc2cc(C)c(C)cc21	Keap1-Nrf2 PPI 156.5, LANA DNA inh 163.4, LANA-H2A inh 166.4
CC(C)OC(=O)/C(C#N)=C/c1ccc(-c2ccc(SC(F)F)cc2)o1	none
COCCN1C=C(C(=O)OC)C(c2ccc(Cl)cc2)C(C(=O)OC)=C1	CaV13 FRET inh active
